Data on 14 molecules can be found in ChEMBL document CHEMBL5143750, “Bisubstrate Inhibitors of Severe Acute Respiratory Syndrome Coronavirus-2 Nsp14 Methyltransferase” (ACS Med Chem Lett, 2022).

As usually defined, the ΔTm is the shift of the melting midpoint relative to a reference. Usually CC50 stands for the concentration giving 50% cytotoxicity. Read a high CC50 as better tolerance by the cells.

In data set [1] the target is Replicase polyprotein 1ab (Severe acute respiratory syndrome coronavirus 2) (UniProt P0DTD1). Nature of the data set: Stabilization of SARS-CoV-2 NSP14 expressed in Escherichia coli BL21(DE3) assessed as change in melting temperature at 200 uM incubated for 4 mins by SYPRO orange dye based thermal shift assay.
A short description of data set [2]: Metabolic stability in CD-1 mouse liver S9 fraction assessed as half life at 1 micromol/L in presence of NADPH measured upto 24 hrs by LC-MS/MS analysis. The note with it: s9, 24 h, 1 µM, dose 1 µmol/L. In kind it is ADME, subcellular.
Data set [3] can be described thus: Metabolic stability in CD-1 mouse plasma at 1 micromol/L measured upto 24 hrs by LC-MS/MS analysis. Type of data set: ADME, cell-free. Particulars: dose 1 µmol/L.
Data set [4] in a line: Metabolic stability in human plasma at 1 micromol/L measured upto 24 hrs by LC-MS/MS analysis. Type of data set: ADME, cell-free. The note with it: dose 1 µmol/L. The method, boiled down: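 Compound was incubated in human plasma, and percentage remaining was followed over the incubation. Data are mean ± SD.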
Data set [5] is described as follows: Metabolic stability in CD-1 mouse liver S9 fraction assessed as half life at 1 micromol/L in presence of UDPGA measured upto 24 hrs by LC-MS/MS analysis. Type of data set: ADME, subcellular. The note with it: s9, 24 h, 1 µM, dose 1 µmol/L.
A short description of data set [6]: Metabolic stability in human liver S9 fraction assessed as half life at 1 micromol/L in presence of UDPGA measured upto 24 hrs by LC-MS/MS analysis. In kind it is ADME, subcellular. The note with it: s9, 24 h, 1 µM, dose 1 µmol/L.
Data set [7] is described as follows: Metabolic stability in human liver S9 fraction assessed as half life at 1 micromol/L in presence of NADPH measured upto 24 hrs by LC-MS/MS analysis. Particulars: s9, 24 h, 1 µM, dose 1 µmol/L. In kind it is ADME, subcellular.
In data set [8] the test system is A549. The data set is described as follows: Cytotoxicity against human A549 cells overexpressing ACE2 and TMPRSS2 incubated for 48 hrs by MTS assay. In kind it is functional. Summed up:
(§1)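 A549 AT host cells were used for viability read-out. More than 95% viability at 50 μM was classed as nontoxic. CC50 values came from at least duplicate determinations and were averaged.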

Data set [9] deals with A549. The data set is described as follows: Cytotoxicity against human A549 cells overexpressing ACE2 and TMPRSS2 assessed as cell viability at 50 uM incubated for 48 hrs by MTS assay. The note with it: read-out: Activity. In kind it is functional. Summed up:
as §1
(In general: Formazan colour is commonly taken as a measure of viable cells.)

For `Nc1ncnn2c([C@@H]3O[C@H](CNS(=O)(=O)c4ccc5ccccc5c4)[C@@H](O)[C@H]3O)ccc12`, in [1], the shift in melting temperature (ΔTm) was above 8 °C. Also, the t1/2 in [2] was 0.482 h; in [5], above 0.75 h; in [6], above 0.75 h; in data set [7], 14 h. For the same molecule, the t1/2 at 24 h, 1 µM in data set [3] and in [4] was above 24 h in each case. In addition, in the data set with A549 [8], the CC50 is above 100 µM.
As to `CC(=O)Nc1ncnc2c1ncn2[C@@H]1O[C@H](CNS(=O)(=O)c2ccc3ccccc3c2)[C@@H](OC(C)=O)[C@H]1OC(C)=O`, in the data set on A549 [8], the CC50 was above 100 µM.
For `Nc1ncnc2c1ncn2[C@@H]1O[C@H](CNC(=O)c2ccc3ccccc3c2)[C@@H](O)[C@H]1O`, the viability at 50 µM in the data set with A549 [9] was above 95%.
On to `CC(C)C(=O)O[C@@H]1[C@H](OC(=O)C(C)C)[C@@H](CNS(=O)(=O)c2ccc3ccccc3c2)O[C@H]1n1cnc2c(N)ncnc21`, for which the cytotoxic concentration (CC50) in the data set on A549 [8] was above 100 µM.
With `Nc1ncnc2c1ncn2[C@@H]1O[C@H](CNS(=O)(=O)c2ccc3cccnc3c2)[C@@H](O)[C@H]1O`, the viability at 50 µM with A549 [9] was above 95%.
In the data set with A549 [8], `CC(=O)O[C@@H]1[C@H](OC(C)=O)[C@@H](CNS(=O)(=O)c2ccc3ccccc3c2)O[C@H]1c1ccc2c(N)ncnn12` displayed a half-maximal cytotoxic concentration (CC50) of 63 µM.
As for `Nc1ncnc2c1ncn2[C@@H]1O[C@H](CNS(=O)(=O)c2ccc3ccccc3c2)[C@@H](O)[C@H]1O`, the ΔTm in [1] is above 8 °C. Moreover, the t1/2 is 4.55 h in data set [2], above 0.75 h in data set [5], above 0.75 h in [6] and 11.2 h in data set [7]. For the same molecule, the t1/2 at 24 h, 1 µM in [3] and in [4] was above 24 h throughout. Also, in the data set on A549 [9], the viability at 50 µM was above 95%.
The molecule `CC(=O)O[C@@H]1[C@H](OC(C)=O)[C@@H](CNS(=O)(=O)c2ccc3ccccc3c2)O[C@H]1n1cnc2c(N)ncnc21` came in with a CC50 with A549 [8] above 100 µM.
Still for that read-out and setting: the same measure for `CCC(CC)COC(=O)[C@H](C)N[P@](=O)(OC[C@H]1O[C@@](C#N)(c2ccc3c(N)ncnn23)[C@H](O)[C@@H]1O)Oc1ccccc1`: 43 µM.
Turning to `Nc1ncnc2c1ncn2[C@@H]1O[C@H](C[C@@H](N)CC[C@H](N)C(=O)O)[C@@H](O)[C@H]1O` [SINEFUNGIN], the viability at 50 µM with A549 [9] was above 95%.
With `Nc1ncnc2c1ncn2[C@@H]1O[C@H](CNCc2ccc3ccccc3c2)[C@@H](O)[C@H]1O`, the viability at 50 µM in the data set on A549 [9] was above 95%.
Consider `O=c1ccc2ccc(O)cc2o1` [UMBELLIFERONE], for which, in data set [5], the t1/2 worked out at 0.013 h.
`Nc1ncnc2c1ncn2[C@@H]1O[C@H](CNS(=O)(=O)c2ccc3nc(Cl)ccc3c2)[C@@H](O)[C@H]1O`: the viability at 50 µM in the data set with A549 [9] is above 95%.
`CC(=O)Nc1ncnc2c1ncn2[C@@H]1O[C@H](CNS(=O)(=O)c2ccc3ccccc3c2)[C@@H](O)[C@H]1O`: the ΔTm in data set [1] was above 8 °C. For the same molecule, the CC50 in the data set with A549 [8] is above 100 µM.
